Shown are actives, neighbours in structure and some others; about 1.7% of the full set was active somewhere.
proCasp3 act: activators of human procaspase-3 D3A mutant, primary screen, biochemical, absorbance, PC-3 D3A mutant, single concentration; Caspase-3 (Homo sapiens), P42574; recombinant procaspase-3 D3A, Ac-DEVD-pNA absorbance 405 nm; activation, % at 8.5 µM; 0.11% of 330,000 active; AID 463141, 2010;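 active = activation above the mean of all tested compounds plus 3 SD, cut at about 21% in these data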
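Test system: Procaspase-3 D3A mutant, all three cleavage aspartates alanine | Dosing: Single dose, 8.5 µM nominal compound, 0.8% DMSO | Schedule: 1 h preincubation, 2 h reaction | Technique: 405 nm absorbance of p-nitroaniline, reads at 0 and 120 min | Repeats: One well per compound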
PolyA inh: polyadenylation inhibitors in yeast reporter cells, primary screen, luminescence, S. cerevisiae; S. cerevisiae SKY197-pL101 polyadenylation reporter, beta-gal luminescence; efflux-impaired pdr1/pdr3 knockout yeast; score 100 = 6 SD above DMSO; activity score, % at 12 µM; 0.02% of 300,000 active;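 active = lowest replicate activity score at least 50, where 100 means six control SD above control mean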;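 note: yeast exposed to compound for 9 h at 30 °C; higher score means more reporter readthrough which indicates perturbed polyadenylation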
procasp7 counter: procaspase-7 activators, primary screen, counter-screen for procaspase-3 activator project, biochemical, absorbance, HTS, human; recombinant procaspase-7, Ac-DEVD-pNA absorbance 405 nm; D23A/D198A/D206A triple mutant, cannot self-cleave; scale: DMSO 0, 5 µM enzyme 100; 0.093% of 330,000 active; Caspase-7 (Homo sapiens), P55210; activation, % at 8.5 µM;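 active = percent activation above the screen-wide mean plus 3 SD, cut at about 25% in these data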
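Replicates: singlicate. Assay system: Procaspase-7 triple mutant (PC-7 D3A). Signal: 405 nm absorbance of p-nitroaniline. Times: 1 h preincubation, 2 h reaction. Buffer or medium: Zinc-free HEPES pH 7.4 with 300 mM NaCl, 0.01% Triton X-100. Also added: DEVD-pNA substrate. Benchmarks: DMSO wells as 0%, DMSO with 5 µM added PC-7 as 100%.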
VIM-2 inh: VIM-2 metallo-beta-lactamase inhibitors, primary screen, biochemical, epi-absorbance readout, Pseudomonas aeruginosa enzyme; AID 1527, 2009; 0.89% of 290,000 active; purified VIM-2, nitrocefin hydrolysis, epi-absorbance fluorescence; inhibition, % at 5.6 µM;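 active = inhibition above the mean of all tested compounds plus 3 SD, cutoff set per screening run, cut at about 7.5% in these data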;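 note: red hydrolysis product quenches plate fluorescence so inhibitors raise well fluorescence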
Neddyl block: inhibitors of cullin neddylation, primary screen, biochemical, TR-FRET, uHTS, NAE and Ubc12 | AID 651699, 2012 | NEDD8-conjugating enzyme Ubc12 (Homo sapiens) + NEDD8-activating enzyme E1 regulatory … | 0.58% of 360,000 active | calls only at 25 µM; in the data active = inhibition above about 36%
Target sequence (P61081 whole entry, looked up): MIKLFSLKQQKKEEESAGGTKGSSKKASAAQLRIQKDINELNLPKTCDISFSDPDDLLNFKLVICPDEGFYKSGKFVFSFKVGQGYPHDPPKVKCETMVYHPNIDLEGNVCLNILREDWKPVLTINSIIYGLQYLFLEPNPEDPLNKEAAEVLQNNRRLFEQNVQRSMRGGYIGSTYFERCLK
Target sequence (Q13564 whole entry, looked up): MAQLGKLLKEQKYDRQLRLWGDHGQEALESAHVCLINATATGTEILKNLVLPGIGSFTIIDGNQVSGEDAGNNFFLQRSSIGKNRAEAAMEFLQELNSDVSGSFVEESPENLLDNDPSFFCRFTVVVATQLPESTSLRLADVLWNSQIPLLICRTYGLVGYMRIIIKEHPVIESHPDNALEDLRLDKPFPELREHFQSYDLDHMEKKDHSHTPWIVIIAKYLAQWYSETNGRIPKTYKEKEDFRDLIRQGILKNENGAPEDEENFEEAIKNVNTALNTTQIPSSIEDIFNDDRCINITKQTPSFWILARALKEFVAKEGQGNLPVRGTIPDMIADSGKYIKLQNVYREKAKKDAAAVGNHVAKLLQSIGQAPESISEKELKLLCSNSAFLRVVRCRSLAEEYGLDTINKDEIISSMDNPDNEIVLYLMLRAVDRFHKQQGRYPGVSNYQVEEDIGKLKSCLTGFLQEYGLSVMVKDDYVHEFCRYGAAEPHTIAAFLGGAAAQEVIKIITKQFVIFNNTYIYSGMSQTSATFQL
IMP-1 inh: IMP-1 metallo-beta-lactamase inhibitors, primary screen, biochemical, epi-absorbance readout, Pseudomonas aeruginosa enzyme; metallo-beta-lactamase IMP-1 (Pseudomonas aeruginosa); purified IMP-1, nitrocefin hydrolysis, epi-absorbance fluorescence; inhibition, % at 5.6 µM; 0.45% of 290,000 active; AID 1556, 2009;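 active = inhibition above the mean plus 3 SD of all compounds in the same screening run, cut at about 4.5% in these data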
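System – purified recombinant IMP-1 beta-lactamase · Input – IMP-1 dispensed at 0.2 nM · Timing – 15 min preincubation plus 25 min reaction at 25 °C · Signal – Epi-absorbance fluorescence, 480 nm excitation, 530 nm emission · Measure – percent IMP-1 inhibition derived from blank-referenced optical density · Controls – Enzyme-plus-DMSO low control, enzyme-free DMSO high control · Replication – singlicate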
Neddyl conf: blockade of NEDD8 conjugation to cullin – biochemical, TR-FRET, single concentration, confirmation. shares compounds with Neddyl block. TR-FRET cullin neddylation biochemical assay. AID 652217, 2013. calls only at 25 µM. 13% of 1,800 active; in the data active = inhibition above about 40%;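 note: neddylation substrate is the cullin 1 ring ligase complex with SKP2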
Calls only.

What do the screens show for `Oc1cc(O)cc(/C=C/c2ccc(O)c(O)c2)c1`?
proCasp3 act: inactive; procasp7 counter: inactive; Neddyl block: active

How did Cc1cc(N2CCOCC2)cc(C)[n+]1[O-] do in these assays?
proCasp3 act: inactive; procasp7 counter: inactive; VIM-2 inh: inactive; Neddyl block: inactive; IMP-1 inh: inactive

How did O=S1(=O)N=C(Oc2cccc3ccccc23)c2ccccc21 do in these assays?
proCasp3 act: inactive; PolyA inh: inactive; procasp7 counter: inactive; VIM-2 inh: inactive; Neddyl block: active; IMP-1 inh: inactive; Neddyl conf: inactive

How did N#Cc1nc(-c2ccco2)oc1NCCc1ccccc1 do in these assays?
proCasp3 act: inactive; PolyA inh: inactive; procasp7 counter: inactive; VIM-2 inh: inactive; Neddyl block: inactive; IMP-1 inh: inactive

What do the screens show for `CN1CCN(C(=O)c2ccc3nc(-c4ccccc4)c(-c4ccccc4)nc3c2)CC1`?
proCasp3 act: inactive; PolyA inh: inactive; procasp7 counter: inactive; VIM-2 inh: inactive; Neddyl block: active; IMP-1 inh: inactive

Results for CCN(CC)c1ccc(/C=N/n2nnnc2N)c(O)c1 ?
proCasp3 act: inactive; PolyA inh: inactive; procasp7 counter: inactive; VIM-2 inh: inactive; Neddyl block: active; IMP-1 inh: inactive; Neddyl conf: active

Results for CC(=O)Oc1ccc2c(c1)OC(c1ccccc1)CC21CC(C)(C)NC(=S)N1 (stereo unspecified) ?
proCasp3 act: inactive; PolyA inh: inactive; procasp7 counter: inactive; VIM-2 inh: inactive; Neddyl block: inactive; IMP-1 inh: inactive

Results for COc1cc(C(C(=O)NC2CCCCC2)N(Cc2cccs2)C(=O)Cc2c[nH]c3ccccc23)cc(OC)c1OC (stereo unspecified) ?
proCasp3 act: inactive; PolyA inh: inactive; procasp7 counter: inactive; VIM-2 inh: inactive; Neddyl block: inactive; IMP-1 inh: inactive

What do the screens show for `O=C(OCc1cc(=O)n2ccsc2n1)c1ccccc1NCCO`?
proCasp3 act: inactive; procasp7 counter: inactive; Neddyl block: active

How did CC(C)(C)NC(=O)C(c1ccncc1)n1c(=O)c(-c2ccco2)nc2ccccc21 (stereo unspecified) do in these assays?
Neddyl block: active

Results for COc1ccc(Nc2oc(COc3ccccc3OC)nc2C#N)cc1 ?
proCasp3 act: inactive; PolyA inh: inactive; procasp7 counter: inactive; VIM-2 inh: inactive; Neddyl block: active; IMP-1 inh: inactive; Neddyl conf: inactive

How did Nc1nccc(/C=C/c2ccc(Cl)cc2)n1 do in these assays?
proCasp3 act: inactive; PolyA inh: inactive; procasp7 counter: inactive; VIM-2 inh: inactive; Neddyl block: active; IMP-1 inh: inactive; Neddyl conf: inactive

What do the screens show for `CCN(CC)C(=O)c1ccc2nc(-c3ccccc3)c(-c3ccccc3)nc2c1`?
proCasp3 act: inactive; PolyA inh: inactive; procasp7 counter: inactive; VIM-2 inh: inactive; Neddyl block: active; IMP-1 inh: inactive; Neddyl conf: inactive

Results for CC(=O)Nc1nc(CC(C)C)cc(-c2ccco2)c1C#N ?
proCasp3 act: inactive; PolyA inh: inactive; procasp7 counter: inactive; VIM-2 inh: inactive; Neddyl block: active; IMP-1 inh: inactive; Neddyl conf: inactive

What do the screens show for `CCOc1ccc(N2CC(=O)SC2=S)cc1`?
proCasp3 act: inactive; PolyA inh: inactive; procasp7 counter: inactive; VIM-2 inh: inactive; Neddyl block: inactive; IMP-1 inh: inactive

What do the screens show for `Cc1nn(C)c(C)c1CN(C)C(=O)c1cc2nc(-c3ccco3)cc(C(F)(F)F)n2n1`?
proCasp3 act: inactive; PolyA inh: inactive; procasp7 counter: inactive; VIM-2 inh: inactive; Neddyl block: active; IMP-1 inh: inactive; Neddyl conf: inactive

Results for CNC(=O)c1c(NC(=O)c2ccc(S(=O)(=O)N3CCCCC3)cc2)sc2c1CCN(C(C)C)C2 ?
proCasp3 act: inactive; PolyA inh: inactive; procasp7 counter: inactive; VIM-2 inh: inactive; Neddyl block: inactive; IMP-1 inh: inactive

What do the screens show for `Cc1ccc(C(=O)N/C(=C/c2ccc(-c3ccc(Br)cc3)o2)C(=O)NC2CCS(=O)(=O)C2)cc1` (stereo unspecified)?
proCasp3 act: inactive; PolyA inh: inactive; procasp7 counter: inactive; VIM-2 inh: inactive; Neddyl block: active; IMP-1 inh: inactive; Neddyl conf: inactive

Results for COc1cc(C(=O)NC2CCN(C)CC2)ccc1Nc1ncc2c(n1)N(C1CCCC1)CCC(=O)N2C(C)C ?
Neddyl block: inactive

What do the screens show for `COC(=O)c1c(NC(=O)C(=O)N2CCOCC2)sc2c1CCCC2`?
proCasp3 act: inactive; PolyA inh: inactive; procasp7 counter: inactive; VIM-2 inh: inactive; Neddyl block: inactive; IMP-1 inh: inactive

What do the screens show for `COc1cc(/C=C/c2cc(C(=O)O)c3ccccc3n2)ccc1OC(F)F`?
proCasp3 act: inactive; PolyA inh: inactive; procasp7 counter: inactive; VIM-2 inh: inactive; Neddyl block: active; IMP-1 inh: inactive

How did O=C(c1cnn2c(C(F)F)cc(-c3ccccc3)nc12)N1CCOCC1 do in these assays?
proCasp3 act: inactive; PolyA inh: inactive; procasp7 counter: inactive; VIM-2 inh: inactive; Neddyl block: active; IMP-1 inh: inactive; Neddyl conf: inactive

How did CS(=O)(=O)Nc1ccccc1C(=O)N1CCCC1 do in these assays?
proCasp3 act: inactive; PolyA inh: inactive; procasp7 counter: inactive; VIM-2 inh: inactive; Neddyl block: inactive; IMP-1 inh: inactive

Results for CCCCNC(=O)c1cn(CC)c2cc(N3CCN(C)CC3)c(F)cc2c1=O ?
proCasp3 act: inactive; PolyA inh: inactive; procasp7 counter: inactive; VIM-2 inh: inactive; IMP-1 inh: inactive

High-throughput results: PubChem, several laboratories
